Here are results for 13 molecules from ChEMBL document CHEMBL1123540, “Potential antitumor agents. 45. Synthesis, DNA-binding interaction, and biological activity of triacridine derivatives” (J Med Chem, 1986).

Test [1] relates to L1210. Put plainly: Concentration of compound required to inhibit growth of L1210 leukemia cells in culture by 50%. The settings on record: Mus musculus. The format is functional, cell-based. Summed up:
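L1210 leukemia cells grown in culture with continuous drug exposure for 70 h; IC50 in nanomolar, drug concentration giving 50% growth inhibition.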

Test [2] is described as follows: In vitro inhibition of Escherichia coli DNA-dependent RNA polymerase using both calf thymus and phage T7 DNA template. Summed up: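 E. coli RNA polymerase (0.65 μg) added to template DNA (2.5 μg; calf thymus or phage T7) plus drug. TCA-pyrophosphate precipitates counted by scintillation; IC50 from inhibition curves, mean of 2–4 determinations.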
Test [3] concerns Nucleic Acid. Put plainly: Inhibitory concentration against ethidium bromide binding to DNA [poly(dG-dC)]. Format: nucleic-acid assay. In short, it runs like this: (§1)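 C50 is the micromolar drug concentration displacing 50% of ethidium bromide already bound to DNA, read by fluorescence. It is used as a comparative measure of DNA binding.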
Test [4] deals with Nucleic Acid. Put plainly: Inhibitory concentration against ethidium bromide binding to DNA [poly(dA-dT)]. The format is nucleic-acid assay. In short, it runs like this: as §1
Test [5] deals with P388. Put plainly: Optimal dose administered ip as a solution in 0.1 mL of 30% v/v ethanol-water after intraperitoneal inoculation of 10e6 P388 leukemia cells. Format: functional, Mus musculus. In short, it runs like this: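 P388 leukemia cells (10^6) inoculated ip. Drug given ip in 30% v/v ethanol-water on days 1, 5 and 9, in mg/kg per day. The optimal dose is the one giving the best increase in lifespan over untreated tumor-bearing controls; >20% counted significant.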

Test [6] concerns P388. Put plainly: Percentage increase in life span (ILS) of compound treated tumor-bearing animals compared to tumor-bearing controls when treated at the optimal dose. Format: functional, Mus musculus. Summed up: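 P388 leukemia: 10^6 cells inoculated intraperitoneally; drug given i.p. in 30% v/v ethanol-water on days 1, 5 and 9. Dose is in mg/kg per day. ILS is the percent increase in lifespan over untreated tumor-bearing controls at the optimal dose. Values above 20% count as significant.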

Each structure is given as a SMILES string. “And” between values parts separate entries of the source, which are not always exact repeats. Identical values can stand only once.

As to `NC(CC(=O)NCCCNc1c2ccccc2nc2ccccc12)CC(=O)NCCCNc1c2ccccc2nc2ccccc12`, the IC50 (in general, the concentration that inhibits the measured activity by half) was 0.47 µM in test [1]; 4.2 µM and 3.1 µM in test [2]. Moreover, the C50 in test [3] turned out to be 0.21 µM; in test [4] it was 0.09 µM.
Molecule `Cl.O=C(CC(CC(=O)NCCCCCNc1c2ccccc2nc2ccccc12)Nc1c2ccccc2nc2ccccc12)NCCCCCNc1c2ccccc2nc2ccccc12` displayed an Optimal dose in test [5] of 8.9 mg/kg/day. Also, the IC50 in test [1] is 0.58 µM; in test [2] it was 4.1 µM and 4.5 µM. Further, the C50 in test [3] worked out at 0.25 µM; in test [4] it was 0.35 µM. Besides, in test [6], the ILS (as a rule, the gain in survival time of treated over control animals, in per cent) turned out to be 21%.
The molecule `Cl.O=C(CCCC(=O)NCCCCCCCNc1c2ccccc2nc2ccccc12)NCCCCCCCNc1c2ccccc2nc2ccccc12` had an Optimal dose in test [5] of 30 mg/kg/day. For the same molecule, the half-inhibitory concentration (IC50) in test [1] was 0.96 µM; in test [2], 6.2 µM and 4.5 µM. Besides, the C50 stood at 0.23 µM in test [3] and 0.15 µM in test [4].
As to `Cl.O=C(CC(CC(=O)NCCCCNc1c2ccccc2nc2ccccc12)Nc1c2ccccc2nc2ccccc12)NCCCCNc1c2ccccc2nc2ccccc12`, the Optimal dose in test [5] came to 8.9 mg/kg/day. The half-inhibitory concentration (IC50) in test [1] is 2.3 µM; in test [2], 5.9 µM and 5.4 µM. Further, the C50 came out at 0.13 µM in test [3] and 0.08 µM in test [4].
Turning to `Cl.O=C(CCCC(=O)NCCCCNc1c2ccccc2nc2ccccc12)NCCCCNc1c2ccccc2nc2ccccc12`, in test [5], the Optimal dose came out at 20 mg/kg/day. The IC50 in test [1] is 0.24 µM; in test [2], 4.6 µM and 4.1 µM. Also, the C50 in test [3] came out at 0.13 µM; in test [4] it was 0.28 µM. The increase in life span (ILS) in test [6] came out at 30%.
As for `Cl.O=C(CC(CC(=O)NCCCCCCCNc1c2ccccc2nc2ccccc12)Nc1c2ccccc2nc2ccccc12)NCCCCCCCNc1c2ccccc2nc2ccccc12`, the Optimal dose in test [5] came out at 20 mg/kg/day. Moreover, the half-maximal inhibitory concentration (IC50) was 0.59 µM in test [1]; 4.6 µM and 3.7 µM in test [2]. Further, the C50 turned out to be 0.14 µM in test [3] and 0.1 µM in test [4].
Turning to `Cl.O=C(CCCC(=O)NCCCCCNc1c2ccccc2nc2ccccc12)NCCCCCNc1c2ccccc2nc2ccccc12`, the Optimal dose in test [5] came to 20 mg/kg/day. For the same molecule, the IC50 is 0.17 µM in test [1]; 5.2 µM and 4.2 µM in test [2]. Besides, the C50 in test [3] was 0.24 µM; in test [4], 0.28 µM. The same molecule showed an ILS in test [6] of 33%.
With `Cl.O=C(CCCC(=O)NCCNc1c2ccccc2nc2ccccc12)NCCNc1c2ccccc2nc2ccccc12`, in test [5], the Optimal dose worked out at 30 mg/kg/day. Further, the IC50 is 3.08 µM in test [1]; 9.2 µM and 6.7 µM in test [2]. Moreover, the values for the C50 in test [3] and in test [4] were 0.29 µM and 0.3 µM, respectively.
Molecule `Cl.O=C(CCCC(=O)NCCCCCCNc1c2ccccc2nc2ccccc12)NCCCCCCNc1c2ccccc2nc2ccccc12` registered an Optimal dose in test [5] of 45 mg/kg/day. In addition, the IC50 in test [1] was 0.25 µM; in test [2], 4.9 µM and 4.7 µM. Also, the C50 in test [3] is 0.33 µM; in test [4], 0.22 µM.
The molecule `Cl.O=C(CC(CC(=O)NCCCNc1c2ccccc2nc2ccccc12)Nc1c2ccccc2nc2ccccc12)NCCCNc1c2ccccc2nc2ccccc12` gave an Optimal dose in test [5] of 8.9 mg/kg/day. The IC50 in test [1] was 0.8 µM; in test [2], 13.2 µM and 12.8 µM. For the same molecule, the C50 in test [3] came out at 0.19 µM; in test [4], 0.1 µM.
`Cl.O=C(CCCC(=O)NCCCNc1c2ccccc2nc2ccccc12)NCCCNc1c2ccccc2nc2ccccc12` registered an Optimal dose in test [5] of 13.3 mg/kg/day. Besides, the IC50 is 0.35 µM in test [1]; 7.5 µM and 6.2 µM in test [2].
`Cl.O=C(CC(CC(=O)NCCCCCCNc1c2ccccc2nc2ccccc12)Nc1c2ccccc2nc2ccccc12)NCCCCCCNc1c2ccccc2nc2ccccc12` returned an Optimal dose in test [5] of 20 mg/kg/day. Besides, the IC50 in test [1] was 0.35 µM; in test [2], 4.1 µM and 4 µM. Moreover, the C50 in test [3] and in test [4] was 0.11 µM in each case. In test [6], the ILS was found to be 21%.
The molecule `Cl.O=C(CC(CC(=O)NCCNc1c2ccccc2nc2ccccc12)Nc1c2ccccc2nc2ccccc12)NCCNc1c2ccccc2nc2ccccc12` gave an Optimal dose in test [5] of 3.9 mg/kg/day. Moreover, the IC50 was 5.9 µM in test [1]; 30.3 µM and 30 µM in test [2]. Further, the C50 in test [3] was 0.38 µM; in test [4] it was 0.43 µM.
